# Sampled rows, rich in hits. Any-hit rate of the full collection: about 3.5%.
# HIV Env fusion – inhibitors of HIV Env-mediated cell fusion | HeLa-JRFL Env/CEM21 cell fusion, luciferase | inhibition, % at 12.3 µM | 360,000 tested, 1.1% active | AID 651610;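 active = mean replicate inhibition score of at least 50 and every replicate individually at or above 50; inconclusive = only one of the two criteria met; inactive = mean below 50 and not all replicates reaching 50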;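 note: 0% = plate neutral controls and 100% = maraviroc near 300 nM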
# PGC1a acetyl inh – lowers PGC1a acetylation signal in U2OS cells. AlphaScreen anti-acetyl-lysine; with virally co-expressed GCN5 acetyltransferase. AID 651687. inhibition, % at 15.6 µM. 350,000 tested, 0.17% active;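 active = every replicate shows inhibition of at least 40%; inconclusive = mean inhibition at least 40% but some replicate below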;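 note: 0% = neutral control wells and 100% = positive control wells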
# DENV2 CPE rescue – inhibitors of DENV2 cytopathic effect. DENV2-infected cells, cytopathic effect rescue, plate reader. CPE inhibition, % at 9.99 µM. 350,000 tested, 1.7% active; in the data active = CPE inhibition above about 20%, passing the limit was not always enough; inconclusive = no clear call, values can overlap the other calls; tested in BHK-21 cells;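 note: 0% = median of neutral control wells and 100% = median of positive control wells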
# PglD DTNB – PglD (C. jejuni) enzyme inhibition; inhibition, % at 12.5 µM; 360,000 tested, 0.098% active; purified PglD enzyme, DTNB colorimetric CoA detection; in the data active = inhibition above about 16%, passing the limit was not always enough; inconclusive = no clear call, values can overlap the other calls
# FN deposition inh – fibronectin deposition inhibition | AH1F fibroblasts, Alexa488-fibronectin deposition fluorescence, overnight | inhibition, % at 12.6 µM | 350,000 tested, 0.086% active;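 active = mean inhibition across replicates of 30% or more, regardless of how many single replicates reach that level; inconclusive = mean under 30% yet at least half of replicates reach 30%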;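 note: positive control wells lacked labelled fibronectin entirely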
#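 Measured by – fluorescence 485/525 nm · System – AH1F fibroblast monolayer, labelled fibronectin deposition · Amount – 10000 cells per well · Buffer or medium – serum-reduced DMEM (2% serum) · Doses – single dose, pinned · Also added – fluorescent fibronectin at 24 nM final · Schedule – 1 h cell attachment, overnight exposure to compound and label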
# Ecoli rRNA inh – selective bacterial rRNA inhibition in E. coli; E. coli WT GFP vs humanized-ribosome RFP mutants, fluorescence, 24 h; stronger effect = lower value; DMSO median 0, no signal -100; GFP signal change (wild-type ribosome), % (concentration not given with the values); 350,000 tested, 1.6% active;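 active = significant combined selectivity score with lowered wild-type GFP, culture density cut under 30%, mutant RFP and density less affected; inactive = any of these conditions unmet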
# * hit, by the source's call; ? = inconclusive; / = no result given; [ ] = dose if it differs, or a comment.
SMILES,HIV Env fusion,PGC1a acetyl inh,DENV2 CPE rescue,PglD DTNB,FN deposition inh,Ecoli rRNA inh
O=C(O)C=Cc1c[nH]c2nccnc12,9.6,4.9,-10.1,4.5,5.3,/
O=C(NCc1ccccc1)C1CCCN(c2ncnc3c2nc2n3CCCCC2)C1 (stereo not given),-3.5,-26.0,0.1,-8.3,0.1,-6.2
C/C=C/c1cnc2c(c1)C(=O)N([C@@H](C)CO)C[C@@H](C)[C@H](CN(C)S(=O)(=O)c1cn(C)cn1)O2,/,3.8,2.2,1.6,/,1.2
CCC(=O)N1CC2(CCN(C(=O)NC(C)C)CC2)c2c(n(C)c3cc(OC)ccc23)[C@@H]1CO,/,-7.4,1.5,/,/,-3.3
O=C(c1ccc(F)cc1)N1CC(=O)N2[C@@H](CO)[C@H](c3ccc(C#CCC4CCCC4)cc3)[C@@H]2C1,/,2.7,6.9,/,1.5,-6.8
O=C(NCCCCc1ccccc1)c1ccccc1Br,4.3,-6.8,2.0,-4.9,-4.5,-36.2*
CNc1ccc2ncc(-c3ccc(OC)c(OC)c3)n2n1,58.3*,58.3*,-7.0,4.9,17.1,-6.5
COC(=O)C1(CC2CC(c3ccccc3)=NO2)CCN(C(=O)OC(C)(C)C)CC1 (stereo not given),-16.3,-1.1,-1.3,-1.3,15.4,-15.4
O=C(c1ccncc1)N1CC2(C1)[C@H](c1ccccc1)[C@@H](CO)N2C(=O)c1ccncc1,/,5.4,-8.1,/,/,3.5
C[C@@H]1CCCCO[C@H](CN(C)Cc2ccc3c(c2)OCO3)[C@@H](C)CN([C@@H](C)CO)C(=O)c2cc(NC(=O)Nc3ccc(C(F)(F)F)cc3)ccc2O1,?,53.5*,-32.0,-1.0,/,/
O=C(CN1C(=O)S/C(=C\c2ccccc2)C1=O)NNC(=O)c1ccccc1O,-59.7,/,/,/,2.3,/
O=C(NCc1ccccc1F)Nc1nnc([C@H]2C[C@H](O)[C@@H](CO)O2)s1,-20.1,/,3.4,0.0,2.7,9.0
Cn1ccc(/C=N/N=C2/NC(=O)CS2)n1,-21.2,3.7,-0.3,-5.8,-8.4,-43.2*
O=C(CS(=O)(=O)c1ccccc1)N1CCN(c2ccccc2)CC1,8.1,3.8,103.1*,-4.2,-9.0,12.2
COc1ccc(CCN2C(=O)c3ccccc3C2c2nnnn2-c2c(C)cccc2C)cc1OC (stereo not given),45.2,/,3.1,/,5.6,-14.2
CCCNC(=O)[C@@]1(C)c2ccccc2C(=O)N(Cc2ccccc2)[C@H]1c1ccc(CO)cc1,20.2[16.7 µM],3.7,3.7,1.0,/,/
C[C@H]1CCCCO[C@H](CN(C)Cc2ccc(C(F)(F)F)cc2)[C@@H](C)CN([C@@H](C)CO)C(=O)c2cc(NC(=O)Nc3ccc4c(c3)OCO4)ccc2O1,59.9*[16.7 µM],3.8,-9.1,3.2,/,-5.2
CCCc1cnc(Nc2nc(C(N)Cc3ccc(OC)cc3)cs2)nc1 (stereo not given),-48.5,-6.3,2.3,-3.1,-2.1,-57.1
CO[C@@H]1CN(C)C(=O)c2cc(NC(=O)Nc3ccccc3)ccc2OC[C@H](C)N(CC2CC2)C[C@H]1C,/,0.9,-3.4,-3.2,9.4,2.7
CC1CCCCN1c1ncnc(N)c1[N+](=O)[O-] (stereo not given),15.9,/,-1.7,/,-1.2,11.6
CN1c2ccc(-c3cccc(F)c3)cc2[C@H]2[C@H](CCN2C(=O)Cc2cccnc2)[C@H]1CO,/,3.5,113.3*,1.4,-11.7,-16.5
CC(C)NC(=O)N(C)C[C@H]1Oc2c(NC(=O)Nc3ccc(C(F)(F)F)cc3)cccc2C(=O)N([C@@H](C)CO)C[C@H]1C,56.3*[16.7 µM],-8.0,14.7,3.3,/,-0.7
COc1ccc(COCC23N=C4SCc5ccccc5C(=O)N4[C@H](c4ccccc4O2)[C@H]3CO[Si](C)(C)C(C)(C)C)cc1,10.1[16.7 µM],-36.1,27.9*,2.8,/,/
CCC(=O)N1[C@H](CNC(C)=O)[C@@H](c2ccc(-c3cccc(F)c3)cc2)[C@@H]1CO,/,0.8,-1.8,1.0,-11.9,-1.1
Cc1cc(C(=O)COc2ccc(C#N)cc2)c(C)n1C1CC1,64.1*,-18.1,3.6,0.3,-4.8,5.8
SMILES,HIV Env fusion,PGC1a acetyl inh,DENV2 CPE rescue,PglD DTNB,FN deposition inh,Ecoli rRNA inh
C[C@@H]1CCCCO[C@H](CN(C)S(=O)(=O)c2cccs2)[C@H](C)CN([C@@H](C)CO)C(=O)c2cc(NC(=O)c3ccncc3)ccc2O1,-1.6[16.7 µM],3.8,-0.4,-3.2,-6.3,-3.9
Cc1cccc(CN2CCN(C3CN(Cc4cn(Cc5ccc(Cl)cc5)nn4)S(=O)(=O)C3)CC2)c1 (stereo not given),31.8,/,3.0,/,-7.5,-25.5*
COc1ccc(-c2csc(C3=C(O)CN(C(C)C)C3=N)n2)cc1OC,-23.5,-5.7,6.3,5.7,0.2,-34.9*
COC(=O)c1ccc(COC(=O)CCS(=O)(=O)c2ccc(C)cc2)cc1,1.0,/,18.9,/,3.2,-2.3
O=C(Cc1ccc([N+](=O)[O-])cc1)Nc1cc(C(F)(F)F)cc(C(F)(F)F)c1,9.4,-7.5,13.9,2.0,1.0,-29.0*
O=C(C[C@H]1C[C@@H]2c3cc(NC(=O)c4ccc5c(c4)OCO5)ccc3O[C@@H]2[C@@H](CO)O1)NCCc1ccccc1,11.7[16.7 µM],-6.0,-2.6,1.8,/,-5.0
Clc1ccccc1-c1nnc2sc(CCc3ccccc3)nn12,/,-3.0,9.3,3.8,/,-18.6*
CCC(CO)Oc1cc(NCc2cccc(F)c2)c2ncn(C(C)C)c2c1 (stereo not given),-1.1,/,117.6*,-1.9,-1.1,1.9
Cc1cc(C(=O)CSc2nc3ccccc3[nH]2)c(C)n1Cc1ccco1,4.8,3.2,0.0,2.9,-17.4,-33.5*
Cc1nc2c(-c3ccccc3)c[nH]n2c(=O)c1Cc1ccccc1,20.7,3.0,4.3,9.5,/,-20.3*
COc1ccc2c(c1)sc(N)[n+]2Cc1cc(C)cc2cccnc12,10.1,/,70.6*,-6.4,0.0,25.1
C[C@H](CO)N1C[C@H](C)[C@@H](CN(C)C(=O)Nc2ccc(C(F)(F)F)cc2)Oc2c(NC(=O)C3CC3)cccc2C1=O,-5.1[16.7 µM],-1.3,-4.8,3.3,/,-5.4
O=C(CN(Cc1ccccc1F)S(=O)(=O)c1ccc(Cl)cc1)NCCC1=CCCCC1,69.3*,-1.8,/,-5.8,4.6,/
O=C(CCCN1C(=O)S/C(=C\c2ccccc2)C1=O)NNC(=O)c1ccccc1O,71.2*,-8.8,6.2,/,10.4,3.0
C=CCN=C1CCCc2c1[nH]c1ccc(C)cc21,62.2*,-6.4,-4.5,-6.6,-4.5,-20.3
Cc1noc(C)c1NC(=O)Nc1ccc2c(c1)CC(=O)N([C@H](C)CO)C[C@@H](C)[C@@H](CN(C)C)O2,/,-3.4,-8.9,1.7,/,4.7
Brc1ccccc1CN1CCN(Cc2c[nH]c3ccccc23)CC1,26.5,/,12.8,/,13.7,-22.6*
C[C@H]1CN([C@@H](C)CO)S(=O)(=O)c2ccc(C#CC3CC3)cc2O[C@@H]1CN(C)Cc1ccncc1,11.6[16.7 µM],-11.7,41.7*,9.7,8.9,-48.9
N#C[C@@H]1[C@@H](c2ccc(-c3cccc(F)c3)cc2)[C@H](CO)N1C(=O)NC1CCCCC1,/,/,?,/,-0.8,-2.3
COc1ccc2c3c([nH]c2c1)[C@H](CO)N(C(=O)c1cccc(F)c1)CC31CN(C(=O)c2ccccc2)C1,/,-9.3,-5.2,/,/,-2.3

# High-throughput results: PubChem BioAssay, Broad Institute
